The values below come from paper PMC8245904 (Acta Pharmaceutica Sinica. B, 2021).

The conditions of data set [1]: cited from earlier work.
Data set [2] can be described thus: rat single-pass intestinal perfusion. The format is in vivo. The conditions noted are these: with EDTA at 1 mg/mL or the two hypotonic (100 mOsm) perfusion solutions with or without lidocaine; rat SPIP, n = 6.
The nature of data set [3]: compatibility/stability of study drugs in perfusion solution. Type of data set: physicochemical. Conditions: solution pH 6.5, 37 °C; for concentration in perfusion solution, after: after 4 h; for concentration in perfusion solution, before: before 4 h.
For data set [4] the following is noted: ref 22 (enalaprilat), ref 23 (hexarelin); cited from earlier work.
The conditions of data set [5]: n-octanol-water coefficient; ref 22 (enalaprilat), ref 23 (hexarelin); cited from earlier work.
The conditions of data set [6]: cited from earlier work; for basal permeability: recent rat SPIP study with transcellular PEs; for effect of transcellular PEs on jejunal permeability: sodium dodecyl sulfate (SDS) and caprate, rat SPIP in vivo.
For data set [7] the following is noted: Pefabloc SC at 0.3 mg/mL, in rat; cited from earlier work.
For data set [8] the following is noted: dissociation constant; cited from earlier work.
Data set [9] can be described thus: blood-to-lumen jejunal 51Cr-EDTA clearance. The format is in vivo. The conditions noted are these: hypotonic perfusate (100 mOsm) with lidocaine, rat SPIP, test vs control period. In a few lines:
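Male Wistar Han rats (299–395 g) anaesthetised with inactin (180 mg/kg i.p., 5% w/v), body temperature held at 37.5 ± 0.5 °C, arterial pressure monitored. The proximal jejunal segment (about 10 cm) was single-pass perfused at 0.2 mL/min at 37 °C. A 30-min PBS stabilisation reached steady plasma 51Cr-EDTA. Then came 60 min of isotonic pH 7.4 control buffer holding both peptides, followed by 75 min of hypotonic (100 mOsm) perfusate with lidocaine 1 mg/mL. Clearance was computed as blood-to-lumen 51Cr-EDTA transport per 100 g wet jejunal tissue, expressed as the ratio of mean test-period (60 min) to mean control-period (45 min) values. n = 6 rats.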

Read-outs that look alike come from different tables or passages of the source.

semaglutide: the “terminal half-life in plasma” value in [1] is listed as roughly 1 week. The “bioavailability of the given oral dose” value in [1] (with SNAC) is reported as 0.4%–1.0.

Broadly, the LogP is the decadic logarithm of the partition coefficient of the neutral form, usually between octanol and water. Regarding Hexarelin, the “Peff ratio (baseline vs. test)” value in data set [2] is “no increase”. Also, in data set [3], the “concentration in perfusion solution, after” value came to 33.9 µM and the “concentration in perfusion solution, before” value stood at 29.9 µM. Also, in [4], the “HBA (hydrogen bond acceptor)” value is given as 9, the “HBD (hydrogen bond donor)” value is 11 and the “PSA (polar surface area)” value is 300. Also, in data set [5], the LogP was 0.73. Also, in data set [6], the basal permeability is listed as 0.0019 ± 0.0013 × 10^−4 cm/s and the “effect of transcellular PEs on jejunal permeability” value is given as “unaffected”.

With `Cl.NCCc1ccc(S(=O)(=O)F)cc1` [Pefabloc SC], the “inhibition of the intestinal degradation of hexarelin” value in [7] is listed as “completely inhibits”.

desmopressin: the “bioavailability of the given oral dose” value in [1] is 0.1%.

Regarding `C[C@H](N[C@@H](CCc1ccccc1)C(=O)O)C(=O)N1CCC[C@H]1C(=O)O` [Enalaprilat], in [3], the “concentration in perfusion solution, after” value was 84.8 µM and the “concentration in perfusion solution, before” value is 83.9 µM. Moreover, in [4], the “HBA (hydrogen bond acceptor)” value was 6 and the “HBD (hydrogen bond donor)” value is listed as 3. In data set [8], the “pKa (footnote a, Acid)” value was 7.84 and the “pKa (footnote b, Base)” value was 3.17. Further, the LogP in [5] was −0.13. Besides, in data set [6], the basal permeability is 0.013 ± 0.009 × 10^−4 cm/s and the “effect of transcellular PEs on jejunal permeability” value is given as “substantially increased”.

Consider `O=C([O-])CN(CCN(CC(=O)[O-])CC(=O)[O-])CC(=O)[O-].[51Cr+3]` [51Cr-EDTA, ^51chromium-labeled EDTA], for which the “increase in CLCr-EDTA (permeability)” value in data set [9] came to 15 fold.
